Laboratory results from ChEMBL document CHEMBL4373712, “Bioactivatable Pseudotripeptidization of Cyclic Dipeptides To Increase the Affinity toward Oligopeptide Transporter 1 for Enhanced Oral Absorption: An Application to Cyclo(l-Hyp-l-Ser) (JBP485)” (J Med Chem, 2019).

B1: Solute carrier family 15 member 1 (Homo sapiens) (protein)
chain: MGMSKSHSFFGYPLSIFFIVVNEFCERFSYYGMRAILILYFTNFISWDDNLSTAIYHTFVALCYLTPILGALIADSWLGKFKTIVSLSIVYTIGQAVTSVSSINDLTDHNHDGTPDSLPVHVVLSLIGLALIALGTGGIKPCVSAFGGDQFEEGQEKQRNRFFSIFYLAINAGSLLSTIITPMLRVQQCGIHSKQACYPLAFGVPAALMAVALIVFVLGSGMYKKFKPQGNIMGKVAKCIGFAIKNRFRHRSKAFPKREHWLDWAKEKYDERLISQIKMVTRVMFLYIPLPMFWALFDQQGSRWTLQATTMSGKIGALEIQPDQMQTVNAILIVIMVPIFDAVLYPLIAKCGFNFTSLKKMAVGMVLASMAFVVAAIVQVEIDKTLPVFPKGNEVQIKVLNIGNNTMNISLPGEMVTLGPMSQTNAFMTFDVNKLTRINISSPGSPVTAVTDDFKQGQRHTLLVWAPNHYQVVKDGLNQKPEKGENGIRFVNTFNELITITMSGKVYANISSYNASTYQFFPSGIKGFTISSTEIPPQCQPNFNTFYLEFGSAYTYIVQRKNDSCPEVKVFEDISANTVNMALQIPQYFLLTCGEVVFSVTGLEFSYSQAPSNMKSVLQAGWLLTVAVGNIIVLIVAGAGQFSKQWAEYILFAALLLVVCVIFAIMARFYTYINPAEIEAQFDEDEKKNRLEKSNPYFMSGANSQKQM

How the values were obtained:
[1] = Half life in 0.1 M HCl at 5 mM by HPLC analysis; format: physicochemical
Summary of the method: (§1)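 Compound at 5 mM in 0.1 M HCl, pH 4.5 acetate buffer, pH 5.8/6.8/7.2 phosphate buffers, SGF (pH 1.2) and SIF (pH 6.8), prepared per Chinese Pharmacopoeia. Samples taken at 0-20 h and analyzed by HPLC-UV. k = 2.303×slope of log C versus time; t1/2 = 0.693/k.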

[2] = Half life in pH 4.5 acetate buffer at 5 mM by HPLC analysis; format: physicochemical; summary of the method: as §1
[3] = Half life in pH 5.8 phosphate buffer at 5 mM by HPLC analysis; format: physicochemical; summary of the method: as §1
[4] = Half life in pH 6.8 phosphate buffer at 5 mM by HPLC analysis; format: physicochemical; summary of the method: as §1
[5] = Half life in pH 7.2 phosphate buffer at 5 mM by HPLC analysis; format: physicochemical; summary of the method: as §1
[6] = Half life in pH 1.2 simulated gastric fluid at 5 mM by HPLC analysis; format: ADME; summary of the method: as §1
[7] = Half life in pH 6.8 simulated intestinal fluid at 5 mM by HPLC analysis; format: ADME; summary of the method: as §1
[8] = Half life in Sprague-Dawley rat intestinal homogenates at 5 mM by HPLC analysis; format: ADME, tissue-based, Intestine
Summary of the method: (§2)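 Jejunum and liver homogenates from male SD rats in pH 7.4 PBS, adjusted to 200 µg/mL protein, and rat plasma. Each incubated with compound at 5 mM at 37 °C.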

[9] = Half life in Sprague-Dawley rat liver homogenates at 5 mM by HPLC analysis; format: ADME, tissue-based; summary of the method: as §2
[10] = Half life in Sprague-Dawley rat plasma at 5 mM by HPLC analysis; format: ADME, cell-free; summary of the method: as §2
[11] = Ratio of half-life in pH 7.2 phosphate buffer to half-life in Sprague-Dawley rat intestinal homogenates; format: ADME, tissue-based; conditions: tissue homogenate
[12] = Ratio of half-life in pH 7.2 phosphate buffer to half-life in Sprague-Dawley rat liver homogenates; format: ADME, tissue-based; conditions: tissue homogenate
[13] = Ratio of half-life in pH 7.2 phosphate buffer to half-life in Sprague-Dawley rat plasma; format: ADME
[14] = AUC (0 to t) in Sprague-Dawley rat assessed as JBP485 level at 12 mg/kg equiv of JBP485 administered orally by UPLC-MS/MS analysis; format: ADME, organism-based; conditions: in vivo, po
Summary of the method: (§3)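 Male SD rats, 200-250 g, fasted 12 h with water, n=6. Oral dose of 12 mg/kg as JBP485 equivalent; dose-effect arms at 12 and 100 mg/kg. JBP485 given iv at 6 mg/kg as the reference. Jugular blood taken at 0.083-10 h. Plasma JBP485 by UPLC-MS/MS. Absolute F = (AUCpo×Div)/(AUCiv×Dpo)×100%, using AUC0-t.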

[15] = Cmax in Sprague-Dawley rat assessed as JBP485 level at 12 mg/kg equiv of JBP485 administered orally by UPLC-MS/MS analysis; format: ADME, organism-based; parameters: dose 12 mg/kg, route oral; conditions: in vivo, po; summary of the method: as §3
[16] = Tmax in Sprague-Dawley rat assessed as JBP485 level at 12 mg/kg equiv of JBP485 administered orally by UPLC-MS/MS analysis; format: ADME, organism-based; conditions: in vivo, po
Summary of the method: (§4)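 Fasted male SD rats (200–250 g), oral 12 mg/kg (prodrugs calculated as JBP485). Jugular blood 0.083–10 h, centrifuged, plasma JBP485 by UPLC-MS/MS; n=6.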

[17] = Terminal half-life in Sprague-Dawley rat assessed as JBP485 level at 12 mg/kg equiv of JBP485 administered orally by UPLC-MS/MS analysis; format: ADME, organism-based; conditions: in vivo, po; summary of the method: as §4
[18] = Oral bioavailability in Sprague-Dawley rat assessed as JBP485 level at 12 mg/kg equiv of JBP485 by UPLC-MS/MS analysis; format: ADME, organism-based; conditions: in vivo; summary of the method: as §3
[19] = Apparent permeability across human Caco2 cells at 0.5 mM measured after 5 to 60 mins by UPLC-MS/MS analysis; format: ADME, cell-based; conditions: caco-2, 500 µM
Summary of the method: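 Caco-2 cells grown on 0.4 µm transwell inserts; monolayers used only with TEER >300 Ω/cm². Compound at 0.5 mM in apical pH 6.0 HBSS, basolateral pH 7.4 HBSS, 37 °C. Basolateral samples taken at 5, 15, 30, 45 and 60 min. Quantified by UPLC-MS/MS; Papp from steady-state flux, area and initial donor concentration. Three repeats.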

[20] = substrate: O=C(O)[C@H](CO)NC(=O)[C@@H]1C[C@@H](O)CN1; assay: (§5) Substrate activity at PEPT1 in human Caco2 cells assessed as Km measured after 10 mins by Eadie-Hofstee plot analysis; format: ADME, cell-based
Summary of the method: (§6)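 Caco-2 uptake at 0.2–5 mM compound for 10 min at 37 °C, cells washed ice-cold and lysed, drug quantified by UPLC-MS/MS and normalised to protein. Km from Eadie–Hofstee plot; n=3.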

[21] = substrate: O=C1N[C@@H](CO)C(=O)N2C[C@H](O)C[C@@H]12; assay: as §5; format: ADME, cell-based; summary of the method: as §6
[22] = substrate: [H][C@@]12C[C@@H](O)CN1C(=O)[C@H](COC(=O)[C@@H](N)C(C)C)NC2=O; assay: as §5; format: ADME, cell-based; summary of the method: as §6

Molecule	half-life at 5000 µM [1]	half-life at 5000 µM [2]	half-life at 5000 µM [3]	half-life at 5000 µM [4]	half-life at 5000 µM [5]	half-life at 5000 µM [6]	half-life at 5000 µM [7]	half-life at 5000 µM [8]	half-life at 5000 µM [9]	half-life at 5000 µM [10]	Ratio [11]	Ratio [12]	Ratio [13]	AUCt [14]	Cmax [15]	Tmax [16]	beta t1/2 [17]	F [18]	Papp [19]	also measured
N[C@@H](Cc1ccccc1)C(=O)OC[C@@H]1NC(=O)[C@@H]2C[C@@H](O)CN2C1=O	> 20 h	> 20 h	8.2 h	2.6 h	2.3 h	> 20 h	2.8 h	< 0.083 h	0.16 h	0.29 h	3 to 35	3 to 35	3 to 35	33.9 nM/ml.hr	10.7 µM	1 h	2.38 h	8.7%	–	–
CC(C)[C@H](N)C(=O)O[C@@H]1C[C@H]2C(=O)N[C@@H](CO)C(=O)N2C1	> 20 h	> 20 h	> 20 h	11.4 h	11.6 h	> 20 h	11.1 h	0.9 h	2.1 h	6.1 h	3 to 35	3 to 35	3 to 35	139.78 nM/ml.hr	98.3 µM	0.41 h	2.51 h	36%	Permeable	–
CCC(C)[C@H](N)C(=O)OC[C@@H]1NC(=O)[C@@H]2C[C@@H](O)CN2C1=O (some centres not stated)	> 20 h	> 20 h	> 20 h	11.6 h	9.6 h	> 20 h	10.9 h	0.8 h	4.8 h	4 h	3 to 35	3 to 35	3 to 35	122.65 nM/ml.hr	41.8 µM	0.9 h	0.9 h	31.6%	Permeable	–
CC(C)C[C@H](N)C(=O)OC[C@@H]1NC(=O)[C@@H]2C[C@@H](O)CN2C1=O	> 20 h	> 20 h	14.7 h	2.6 h	1.9 h	> 20 h	2.4 h	< 0.083 h	0.16 h	0.32 h	3 to 35	3 to 35	3 to 35	28.75 nM/ml.hr	8.95 µM	1.3 h	2.23 h	7.4%	–	–
B1	–	–	–	–	–	–	–	–	–	–	–	–	–	–	–	–	–	–	–	Km [20]: 650 µM; Km [21]: 2530 µM; Km [22]: 860 µM
